The IC50 is the concentration that gives 50% inhibition.

The text below walks through data of ChEMBL document CHEMBL1138326, “Structure-based design, synthesis, and biological evaluation of indomethacin derivatives as cyclooxygenase-2 inhibiting nitric oxide donors” (J Med Chem, 2007).

The target in test [1] is T1, Prostaglandin G/H synthase 1 (Homo sapiens, UniProt P23219). In words: Inhibition of COX1 in human whole blood assessed as effect on A23187-induced thromboxane B2 production at 100 uM relative to control; values are per cent of control.
Test [2] has as its target T1, Prostaglandin G/H synthase 1. In words: Inhibition of COX1 in human whole blood assessed as effect on A23187-induced thromboxane B2 production at 10 uM relative to control; values are per cent of control.
Test [3] has the same target. In words: Inhibition of COX1 in human whole blood assessed as effect on A23187-induced thromboxane B2 production at 3 uM relative to control; values are per cent of control.
The target is the same in test [4]. Briefly: Inhibition of COX1 in human whole blood assessed as effect on A23187-induced thromboxane B2 production at 30 uM relative to control; values are per cent of control.
The target is the same in test [5]. Briefly: Inhibition of COX1 in human whole blood assessed as effect on A23187-induced thromboxane B2 production. Format: tissue-based.
Test [6] concerns the target T2, Prostaglandin G/H synthase 2 (Homo sapiens) (UniProt P35354).
T2 sequence (whole entry): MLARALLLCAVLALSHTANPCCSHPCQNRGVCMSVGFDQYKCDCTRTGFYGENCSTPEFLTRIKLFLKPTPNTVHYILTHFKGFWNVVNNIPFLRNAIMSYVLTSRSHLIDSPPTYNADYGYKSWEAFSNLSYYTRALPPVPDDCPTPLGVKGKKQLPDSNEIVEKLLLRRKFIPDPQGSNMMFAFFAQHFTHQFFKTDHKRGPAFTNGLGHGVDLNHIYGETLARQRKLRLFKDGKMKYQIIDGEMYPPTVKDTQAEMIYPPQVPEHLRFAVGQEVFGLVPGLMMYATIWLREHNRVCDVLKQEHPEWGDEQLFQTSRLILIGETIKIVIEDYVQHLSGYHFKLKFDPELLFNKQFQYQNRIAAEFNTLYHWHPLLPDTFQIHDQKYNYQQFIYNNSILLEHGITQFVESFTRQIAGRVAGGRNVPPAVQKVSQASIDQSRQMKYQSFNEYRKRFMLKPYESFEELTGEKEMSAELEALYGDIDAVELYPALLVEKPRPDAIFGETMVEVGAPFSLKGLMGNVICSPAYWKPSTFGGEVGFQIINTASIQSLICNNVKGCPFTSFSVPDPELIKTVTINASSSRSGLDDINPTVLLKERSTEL
In words: Inhibition of COX2 in human whole blood assessed as effect on LPS-induced thromboxane B2 production at 30 uM relative to control; values are per cent of control.

The target of test [7] is T1, Prostaglandin G/H synthase 1. In words: Inhibition of COX1 in human whole blood assessed as effect on A23187-induced thromboxane B2 production at 1 uM relative to control; values are per cent of control.
The species entered for the next test is Homo sapiens. In words: Selectivity for human COX2 over human COX1.
For the next test, the system named is Rattus norvegicus. Briefly: Antiinflammatory activity against intrapouch dosed Sprague-Dawley rat carrageenan air-pouch model assessed as reduction of prostaglandin E2 at 45 umol/kg. Format: functional. On the set-up: scale not given: the % may be the effect or the level left. The essentials:
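Air pouch made with 20 mL sterile air sc on day -6 and 10 mL more on day -3; rats fasted 18 h. Compound in 0.5% methocel injected into the pouch 1 h before carrageenan (1 mL of 1.0% in saline). After 4 h, exudate recovered with PBS/heparin and assayed for PGE2 by enzyme immunoassay.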

T1 sequence (P23219 whole entry): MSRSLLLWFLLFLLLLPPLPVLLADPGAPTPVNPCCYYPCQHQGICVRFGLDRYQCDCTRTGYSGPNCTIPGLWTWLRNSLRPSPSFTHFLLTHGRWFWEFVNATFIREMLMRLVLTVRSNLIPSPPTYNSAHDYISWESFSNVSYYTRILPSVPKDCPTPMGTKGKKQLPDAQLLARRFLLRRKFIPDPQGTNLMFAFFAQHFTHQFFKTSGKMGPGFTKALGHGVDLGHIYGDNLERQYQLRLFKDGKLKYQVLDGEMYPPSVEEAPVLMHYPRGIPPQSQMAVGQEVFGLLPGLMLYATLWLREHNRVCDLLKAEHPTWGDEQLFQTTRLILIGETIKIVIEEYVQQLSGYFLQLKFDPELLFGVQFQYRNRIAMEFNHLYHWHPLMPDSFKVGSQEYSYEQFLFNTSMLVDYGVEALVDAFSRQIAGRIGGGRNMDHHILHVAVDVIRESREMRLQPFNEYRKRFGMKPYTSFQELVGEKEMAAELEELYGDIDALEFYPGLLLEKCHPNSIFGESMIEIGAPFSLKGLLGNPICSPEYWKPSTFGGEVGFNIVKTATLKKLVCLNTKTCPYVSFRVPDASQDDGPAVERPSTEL

As to `Cc1c(CC(=O)NCCCO[N+](=O)[O-])c2cc(O)ccc2n1C(=O)c1ccc(Cl)cc1`, the residual activity in [1] was determined as 1%; in test [2], 27%; in [3], 74%; in [4] it was 1%; in [6], 2%. The IC50 in test [5] came out at 4700 nM.

For the molecule `COc1ccc2c(c1)c(CCO[N+](=O)[O-])c(C)n2CC1CCCCC1`, in [1], the residual activity was determined as 93%.

On to `COc1ccc2c(c1)c(CCN)c(C)n2C(=O)c1ccc(Cl)cc1`, for which the residual activity in test [1] came out at 1%; in [2], 100%; in [7], 100%; in test [6], 78%. Besides, in [5], the IC50 was more than 10000 nM.

In the case of `Cc1c(CC(=O)NCCCO[N+](=O)[O-])c2cc(OS(N)(=O)=O)ccc2n1C(=O)c1ccc(Cl)cc1`, the residual activity in [1] came out at 65%; in [2] it was 92%; in [7] it was 100%; in test [6], 46%. Besides, the Ratio IC50 in the test filed under Homo sapiens is more than 4. Further, the IC50 in [5] was more than 100000 nM.

Take `COc1ccc2c(c1Cl)c(CC(=O)OCc1ccccc1)c(C)n2C(=O)c1ccc(Cl)cc1`: in test [1], the residual activity was 65%. The IC50 in [5] is more than 100000 nM.

As for `COc1ccc2c(c1)c(CCOC(=O)NS(=O)(=O)NCCCO[N+](=O)[O-])c(C)n2C(=O)c1ccc(Cl)cc1`, the residual activity worked out at 61% in test [1], 100% in test [2] and 100% in test [7].

Take `COc1ccc2c(c1)c(CC(=O)NOC(C)=O)c(C)n2C(=O)c1ccc(Cl)cc1`: the residual activity was determined as 7% in test [1], 34% in test [2] and 68% in test [7]. In test [5], the IC50 turned out to be 3600 nM.

With `COc1ccc2c(c1)c(CC(=O)N(OC(C)=O)C(C)=O)c(C)n2C(=O)c1ccc(Cl)cc1`, the values for the residual activity in test [1], in test [2] and in [7] were 6%, 14% and 39%, respectively. For the same molecule, the half-inhibitory concentration (IC50) in test [5] was less than 1000 nM.

On to `Cc1c(CC(=O)NCCCO)c2cc(O)ccc2n1C(=O)c1ccc(Cl)cc1`, for which the residual activity in test [1] stood at 8%; in test [2] it was 40%; in test [3] it was 58%; in test [4], 7%; in test [7] it was 83%; in test [6], 4%. In addition, in [5], the IC50 was 5400 nM.

On to `COc1ccc2c(c1)c(CCNS(=O)(=O)c1ccc(CO[N+](=O)[O-])cc1)c(C)n2C(=O)c1ccc(Cl)cc1`, for which the residual activity in test [1] is 12%; in [2], 23%; in test [7] it was 68%. Further, the IC50 in test [5] worked out at 1900 nM.

Turning to `COc1ccc2c(c1)c(CCO)c(C)n2CC1CCCCC1`, the residual activity in test [1] came to 95%.

As for `COc1ccc2c(c1)c(CC(=O)NO)c(C)n2C(=O)c1ccc(Cl)cc1` [OXAMETACIN], the residual activity in test [1] was found to be 2%; in test [2], 29%; in test [7] it was 84%. In addition, the concentration for half-maximal inhibition (IC50) in [5] came to 2800 nM.

As for `COc1ccc2c(c1)c(CCO[N+](=O)[O-])c(C)n2C(=O)c1ccc(Cl)cc1`, the residual activity in test [1] worked out at 15%; in [2], 73%; in [7], 69%.

With `COc1ccc2c(c1)c(CC(=O)NC(CO[N+](=O)[O-])(CO[N+](=O)[O-])CO[N+](=O)[O-])c(C)n2C(=O)c1ccc(Cl)cc1`, the residual activity in [1] turned out to be 1%; in [2], 11%; in test [3] it was 16%; in [7], 50%. Moreover, in [5], the IC50 is 1200 nM.

Regarding `COc1ccc2c(c1)c(CC(=O)NOCc1ccccc1)c(C)n2C(=O)c1ccc(Cl)cc1`, the residual activity in [1] was found to be 0%. For the same molecule, the IC50 in [5] is less than 300 nM.

With `COc1ccc2c(c1)c(CCOC(=O)NCCCO[N+](=O)[O-])c(C)n2C(=O)c1ccc(Cl)cc1`, the values for the residual activity in [1], in test [2] and in test [7] were 62%, 74% and 83%, respectively.

For `COc1ccc2c(c1)c(CC(=O)O)c(C)n2Cc1ccc(S(C)(=O)=O)cc1`, the residual activity in test [1] was found to be 87%.

Turning to `COc1ccc2c(c1)c(CC(=O)NCCCO[N+](=O)[O-])c(C)n2CC1CCCCC1`, in test [1], the residual activity was 100%.

Take `COc1ccc2c(c1)c(CCP(=O)(O)O)c(C)n2C(=O)c1ccc(Cl)cc1`: the residual activity in [1] came to 76%.

For the molecule `COc1ccc2c(c1)c(CC(=O)O)c(C)n2C(=O)c1ccc(Cl)cc1` [INDOMETHACIN], the Activity in the test on Rattus norvegicus turned out to be 97%.

For `COc1ccc2c(c1)c(CCO)c(C)n2C(=O)c1ccc(Cl)cc1`, the residual activity in test [1] stood at 0%; in test [2] it was 16%; in [3], 18%; in test [7], 76%. The IC50 in test [5] was determined as 2300 nM.

Regarding `COc1ccc2c(c1)c(CCNC(=O)NCCCO[N+](=O)[O-])c(C)n2C(=O)c1ccc(Cl)cc1`, the residual activity came out at 2% in test [1], 29% in test [2] and 93% in test [7]. The Ratio IC50 in the test listed under Homo sapiens came out at 0.3. Besides, in test [5], the IC50 worked out at 3000 nM.

On to `CCOC(=O)Cc1c(C)n(CC2CCCCC2)c2ccc(OC)cc12`, for which the residual activity in test [1] is 85%.

As to `Cc1c(CC(=O)O)c2cc(O)ccc2n1C(=O)c1ccc(Cl)cc1`, the residual activity in test [1] is 18%; in test [2], 55%; in test [3] it was 80%; in test [7] it was 100%; in [6], 0%.

Consider `COc1ccc2c(c1)c(CCOC(=O)NS(=O)(=O)OCCCO[N+](=O)[O-])c(C)n2C(=O)c1ccc(Cl)cc1`, for which the residual activity in [1] was 44%.

Turning to `COc1ccc2c(c1)c(CCNC(=O)c1ccc(CO[N+](=O)[O-])cc1)c(C)n2C(=O)c1ccc(Cl)cc1`, the IC50 in [5] is less than 1000 nM.

For the molecule `COc1cc2c(CC(=O)O)c(C)n(C(=O)c3ccc(Cl)cc3)c2cc1Cl`, the residual activity is 13% in test [1]; 24% in [2]; 41% in [3]; 2% in test [4]; 61% in test [7]; 0% in [6]. Besides, in the test filed under Homo sapiens, the Ratio IC50 is 0.4. Also, in test [5], the IC50 is 1600 nM.

With `COc1ccc2c(c1)c(CC(=O)NCCCCO)c(C)n2C(=O)c1ccc(Cl)cc1`, the residual activity amounted to 1% in test [1], 23% in test [2], 46% in test [3] and 64% in [7]. Besides, the Ratio IC50 in the test listed under Homo sapiens is 2. The half-inhibitory concentration (IC50) in test [5] was found to be 2400 nM.

For the molecule `COc1ccc2c(c1)c(CC(=O)O)c(C)n2CC1CCCCC1`, in [1], the residual activity was 85%.

Take `COc1ccc2c(c1)c(CC(=O)NCC(C)(C)CO[N+](=O)[O-])c(C)n2C(=O)c1ccc(Cl)cc1`: the residual activity was found to be 3% in test [1]; 25% in [2]; 45% in test [3]; 3% in test [4]; 78% in test [7]. Further, in test [5], the IC50 worked out at 2600 nM.

Turning to `COc1ccc2c(c1)c(CC(=O)NCCCO[N+](=O)[O-])c(C)n2Cc1ccc(S(C)(=O)=O)cc1`, the residual activity in test [1] was found to be 53%.

Regarding `COc1cc2c(CC(=O)OCc3ccccc3)c(C)n(C(=O)c3ccc(Cl)cc3)c2cc1Cl`, the residual activity in test [1] was 58%. The IC50 in test [5] is more than 100000 nM.

As for `COc1ccc2c(c1)c(CC(=O)NOCCO)c(C)n2C(=O)c1ccc(Cl)cc1`, the residual activity in test [1] turned out to be 1%; in test [2], 3%; in test [3], 20%. Further, the IC50 in test [5] was less than 1000 nM.
